The record followed here is ChEMBL document CHEMBL2429846, “Inhibition of monoamine oxidase by 3,4-dihydro-2(1H)-quinolinone derivatives” (Bioorg Med Chem Lett, 2013).

Data set [1] has as its target T1, Amine oxidase [flavin-containing] A (Homo sapiens, UniProt P21397).
T1 sequence (P21397 whole entry): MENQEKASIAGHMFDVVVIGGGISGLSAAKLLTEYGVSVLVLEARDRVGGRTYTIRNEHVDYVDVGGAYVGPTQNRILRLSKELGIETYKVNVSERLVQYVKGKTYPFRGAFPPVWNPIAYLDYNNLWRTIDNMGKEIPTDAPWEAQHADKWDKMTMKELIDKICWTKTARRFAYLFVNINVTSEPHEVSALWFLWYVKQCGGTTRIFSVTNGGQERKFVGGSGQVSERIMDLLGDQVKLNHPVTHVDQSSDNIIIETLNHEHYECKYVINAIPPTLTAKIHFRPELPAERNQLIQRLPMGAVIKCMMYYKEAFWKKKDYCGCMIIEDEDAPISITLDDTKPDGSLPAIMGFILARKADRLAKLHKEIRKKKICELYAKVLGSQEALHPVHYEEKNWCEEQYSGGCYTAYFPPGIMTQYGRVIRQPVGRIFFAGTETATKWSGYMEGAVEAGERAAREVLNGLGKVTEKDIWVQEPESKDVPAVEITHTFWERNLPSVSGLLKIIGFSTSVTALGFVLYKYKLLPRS
Description: Inhibition of recombinant human MAO-A assessed as inhibition of kynuramine conversion to fluorescent metabolite 4-hydroxyquinoline at 100 uM after 20 mins by fluorescence spectrophotometry.

Data set [2] concerns the target T1, Amine oxidase [flavin-containing] A. The data set is described as follows: Inhibition of recombinant human MAO-A assessed as inhibition of kynuramine conversion to fluorescent metabolite 4-hydroxyquinoline after 20 mins by fluorescence spectrophotometry. In outline: (§1)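 IC50 values were read from sigmoidal concentration–inhibition curves of enzyme activity plotted against log inhibitor concentration.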

Data set [3] has as its target T2, Amine oxidase [flavin-containing] B (Homo sapiens, UniProt P27338).
T2 sequence (P27338 whole entry): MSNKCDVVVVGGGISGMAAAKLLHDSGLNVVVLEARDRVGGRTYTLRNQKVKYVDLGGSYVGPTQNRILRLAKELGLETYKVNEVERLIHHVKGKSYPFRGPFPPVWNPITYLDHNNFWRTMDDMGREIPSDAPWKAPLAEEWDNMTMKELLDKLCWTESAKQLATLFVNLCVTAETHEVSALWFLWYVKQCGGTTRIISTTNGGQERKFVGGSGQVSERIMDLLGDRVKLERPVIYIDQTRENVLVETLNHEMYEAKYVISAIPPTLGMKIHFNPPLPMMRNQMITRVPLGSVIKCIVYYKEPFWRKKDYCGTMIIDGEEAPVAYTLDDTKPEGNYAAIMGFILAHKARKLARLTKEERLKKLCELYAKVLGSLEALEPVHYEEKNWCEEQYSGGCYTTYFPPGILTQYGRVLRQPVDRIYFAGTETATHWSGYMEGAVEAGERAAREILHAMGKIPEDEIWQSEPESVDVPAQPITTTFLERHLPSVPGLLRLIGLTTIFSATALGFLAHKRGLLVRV
Description: Inhibition of recombinant human MAO-B assessed as inhibition of kynuramine conversion to fluorescent metabolite 4-hydroxyquinoline after 20 mins by fluorescence spectrophotometry. In outline: as §1

The next data set is filed under the species Homo sapiens. Description: Selectivity index, ratio of IC50 for recombinant human MAO-A to IC50 for recombinant human MAO-B. In outline: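 The index was calculated as IC50(MAO-A)/IC50(MAO-B), giving selectivity for the MAO-B isoform.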
The target in data set [4] is T2, Amine oxidase [flavin-containing] B. The data set is described as follows: Reversible inhibition of recombinant human MAO-B using kynuramine as substrate assessed as residual activity at 100 times IC50 preincubated for 30 mins followed by 100 fold dilution measured after 20 mins by fluorescence spectrophotometry relative to control.
Data set [5] shares this target. The data set is described as follows: Inhibition of recombinant human MAO-B assessed as inhibition of kynuramine conversion to fluorescent metabolite 4-hydroxyquinoline at 100 uM after 20 mins by fluorescence spectrophotometry.

In the case of `O=C1CCc2ccc(OCc3cccc(Cl)c3)cc2N1`, the “inhibition (INH)” value in data set [1] was “Not Active”.
In the case of `O=C1CCc2ccc(OCCCc3ccccc3)cc2N1`, the IC50 (usually the midpoint of a concentration-inhibition curve) in data set [2] was 22.5 µM; in data set [3], 130 nM. Moreover, the Ratio IC50 in the data set filed under Homo sapiens was 173.
On the same counts, the results for `O=C1CCc2cc(O)ccc2N1` are 161 µM, 201000 nM and 0.8.
Turning to `O=C1CCc2cc(OCc3cccc(Cl)c3)ccc2N1`, the IC50 in data set [2] was 50.6 µM; in data set [3], 620 nM. For the same molecule, in the data set listed under Homo sapiens, the Ratio IC50 came out at 82.
Turning to `O=C1CCc2cc(OCc3ccccc3)ccc2N1`, the IC50 in data set [2] is 25.3 µM; in data set [3] it was 4010 nM. Also, the Ratio IC50 in the data set listed under Homo sapiens stood at 6.
Turning to `O=C1CCc2ccc(OCc3cccc(Br)c3)cc2N1`, the Activity in data set [4] was determined as 36%. The IC50 in data set [2] was 7.98 µM.
`O=C1CCc2cc(OCCc3ccccc3)ccc2N1`: the figures for the IC50 in data set [2] and in data set [3] were 22.5 µM and 2330 nM, respectively. Besides, in the data set filed under Homo sapiens, the Ratio IC50 was found to be 10.
The like results for `O=C1CCc2cc(OCc3cccc(Br)c3)ccc2N1` were, in that order, 12.4 µM, 86 nM and 144.
Take `O=C1CCc2cc(OCCCc3ccccc3)ccc2N1`: the IC50 in data set [2] worked out at 19.7 µM; in data set [3], 284 nM. In addition, the Ratio IC50 in the data set filed under Homo sapiens came out at 69.
Take `O=C1CCc2ccc(OCc3ccccc3)cc2N1`: the figures for the IC50 in data set [2] and in data set [3] were 90.4 µM and 38 nM, respectively. In addition, the Ratio IC50 in the data set filed under Homo sapiens is 2380.
`O=C1CCc2ccc(O)cc2N1`: the IC50 in data set [2] amounted to 183 µM. The “inhibition (INH)” value in data set [5] is given as “Not Active”.
As to `O=C1CCc2ccc(OCCc3ccccc3)cc2N1`, the IC50 stood at 53.7 µM in data set [2] and 191 nM in data set [3]. The Ratio IC50 in the data set filed under Homo sapiens amounted to 281.
